According to PubChem BioAssay AID1381 (University of Pittsburgh Molecular Library Screening Center, 2008):
Out of some 220,000 compounds screened, about 1,000 (0.45%) were called active.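 Rule for the calls: active = plate z-score of nuclear minus cytoplasmic receptor signal below a set negative limit, without overly bright fluorescence or cell loss (cut at about -3.5 in these data, passing the limit was not always enough); inactive = the rest, inconclusive results apart.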 For the sample, actives were picked, then their nearest neighbours and some compounds at random.

Test: inhibitors of GR-EGFP nuclear translocation, primary screen, dynein cargo transport inhibitor project, imaging, high-content, 3617.4 mouse cells (AID 1381)
Conditions: stimulated with dexamethasone, 1 µM
Summary of the method: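 Buffer or medium – tet-free medium with charcoal-stripped serum · Signal – automated 10x imaging of fixed Hoechst-stained cells · Also added – dexamethasone agonist, 1.0 µM final, for 30 min · Incubation – induction 48 h, compound 1 h, agonist 30 min · Read-out – GR-EGFP nuclear translocation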

[1] = measured here: cell count per field, at 20 µM
[2] = measured here: cytoplasmic GR-EGFP intensity, at 20 µM, stronger effect = higher value
[3] = measured here: nuclear GR-EGFP intensity, at 20 µM, stronger effect = lower value
[4] = measured here: cell count per field, at 50 µM
[5] = measured here: cytoplasmic GR-EGFP intensity, at 50 µM, stronger effect = higher value
[6] = measured here: nuclear GR-EGFP intensity, at 50 µM, stronger effect = lower value

SMILES	z-score (at 20 µM, stronger effect = lower value)	z-score [1]	z-score [2]	z-score [3]	z-score (at 50 µM, stronger effect = lower value)	z-score [4]	z-score [5]	z-score [6]
C[C@H](NC(=O)OC(C)(C)C)c1nnc(SCC(N)=O)o1	0.077 (inactive)	-0.312	-0.175	0.307	–	–	–	–
CCCn1c(SCC(=O)Nc2ccc(C)c(S(=O)(=O)N3CCOCC3)c2)n[nH]c1=O	1.09 (inactive)	0.0169	-0.261	0.257	–	–	–	–
Cn1c2ccccc2c(=O)c2c(=O)n(Cc3ccco3)c(COc3ccccc3)nc21	0.301 (inactive)	-0.271	-0.198	0.291	–	–	–	–
COc1cc2c(cc1OC)C(Nc1ccc(S(N)(=O)=O)cc1)=NC(C)(C)C2	0.371 (inactive)	0.476	-0.265	0.242	–	–	–	–
O=C(/C=C/c1ccccc1)c1ccccc1O	-0.596 (inactive)	0.171	-0.18	0.0198	–	–	–	–
O=C(NCCOCc1ccc(Cl)cc1)c1ncn[nH]1	0.731 (inactive)	-0.271	-0.00295	0.605	–	–	–	–
Nc1ncnc(Nc2cccc(Cl)c2Cl)n1	-1.6 (inactive)	0.756	-0.225	-1.2	–	–	–	–
CCOC(=O)CN(Cc1ccc(OC)c(OC)c1)S(=O)(=O)c1ccc(OC)cc1	-0.369 (inactive)	0.666	-0.0278	0.0349	–	–	–	–
CC(=O)N/C(=C\c1ccc(F)cc1)C(=O)NC(Cc1ccccc1)C(=O)O (configuration not stated)	-0.458 (inactive)	0.748	-0.217	0.179	–	–	–	–
Cc1ccc(C(C)NC(=O)Cn2nc(C)c([N+](=O)[O-])c2C)cc1 (configuration not stated)	-0.784 (inactive)	0.727	-0.261	-0.607	–	–	–	–
O=C1C=C(c2ccc(Cl)cc2)C(=O)N1Nc1ccccc1	-4.4 (active)	-0.124	2.35	-1.87	–	–	–	–
CC1CCN(C(=O)c2ccc(S(=O)(=O)Cc3cc(F)ccc3F)c([N+](=O)[O-])c2)CC1	-3.71 (active)	-1.15	0.395	-2.24	–	–	–	–
Cc1ccc(S(=O)(=O)NC(=O)N2CCCN(Cc3ccc(F)cc3)CC2)cc1	-0.425 (inactive)	0.12	-0.231	-0.245	–	–	–	–
CCN(CC)Cc1csc2ccc(Br)cc12	-0.627 (inactive)	1.15	-0.13	0.249	–	–	–	–
Cn1c(=O)c([N+](=O)[O-])c(Oc2ccccc2)c2ccccc21	-6.51 (active)	0.669	1.62	-2.76	–	–	–	–
Cc1cccc(-n2cc(CN3CCN(C(=O)c4ncn[nH]4)CC3)c(-c3cccc(F)c3)n2)c1	0.856 (inactive)	-0.858	-0.164	0.386	–	–	–	–
CCCCCCc1cc2cc(-c3nnc(-c4cccc(OC)c4)o3)c(=O)oc2cc1O	–	–	–	–	-2.6 (inactive)	-0.146	22.1	2.79
Cc1cccc(OP(=O)(Nc2c(C)n(C)n(-c3ccccc3)c2=O)Oc2cccc(C)c2)c1	1.6 (inactive)	-1.31	-0.218	1.25	–	–	–	–
Cc1cc(NC(=O)Nc2ccc(Cl)cc2)n(-c2ccccc2)n1	-0.438 (inactive)	-0.392	-0.229	0.639	–	–	–	–
CSc1nc2c(c(=O)[nH]1)C(c1cccc(Cl)c1Cl)CC(=O)N2 (configuration not stated)	-0.956 (inactive)	0.453	-0.232	-0.546	–	–	–	–
Cc1ccccc1NC(=S)Nc1cccc([N+](=O)[O-])c1	-0.523 (inactive)	-0.0166	-0.193	-0.37	–	–	–	–
CCOC(=O)c1cc2c(ccn2C)n1CC(=O)N1CCC(C)CC1	–	–	–	–	-0.704 (inactive)	0.841	-0.262	-1.05
Cc1cc(C)c(C#N)c(SCc2[nH]nc3c2C(c2ccccc2)C(C#N)=C(N)O3)n1 (configuration not stated)	-0.933 (inactive)	1.23	-0.0183	-0.255	–	–	–	–

SMILES	z-score (at 20 µM, stronger effect = lower value)	z-score [1]	z-score [2]	z-score [3]	z-score (at 50 µM, stronger effect = lower value)	z-score [4]	z-score [5]	z-score [6]
O=c1[nH]c2ccccc2n2c(-c3ccccc3)nnc12	–	–	–	–	-4.53 (active)	0.378	0.89	-2.64
O=C(Nc1ccc(F)cc1)C1CCN(C(=O)c2ccc([N+](=O)[O-])cc2)CC1	-0.907 (inactive)	0.228	0.208	-0.321	–	–	–	–
O=C(Nc1ccccc1Cl)/C(Cl)=C(\Cl)S(=O)c1ccccc1 (configuration not stated)	-7.75 (active)	0.218	2.93	-2.78	–	–	–	–
COc1ccc(CCNC(=O)c2ccc(CS(=O)(=O)c3ccc(Br)cc3)o2)cc1OC	0.736 (inactive)	0.162	-0.215	0.28	–	–	–	–
CCN(CC)C(=O)CN(c1cccc([N+](=O)[O-])c1)S(=O)(=O)c1ccccc1	-0.611 (inactive)	0.944	-0.266	-0.263	–	–	–	–
Cc1ccc(/C=N/NC(=S)NC2CCCCC2)o1	-0.738 (inactive)	-0.0991	-0.777	-0.608	–	–	–	–
O=C1/C(=C/c2ccc3c(c2)OCO3)CCC/C1=C\c1ccc2c(c1)OCO2	0.645 (inactive)	-1.87	1.28	0.356	–	–	–	–
O=C1C=CC(=O)N1c1ccc(N2CCCCC2)cc1	-4.11 (active)	-2.21	2.18	-1.81	–	–	–	–
Nc1ccccc1SC(C[N+](=O)[O-])c1ccccc1 (configuration not stated)	-4.57 (active)	-0.167	2.56	-1.84	–	–	–	–
NNC(=O)c1ccc(Cl)cc1Cl	0.203 (inactive)	-0.823	-0.243	0.206	–	–	–	–
O=C(NCCc1ccccc1)Oc1ccc(Cl)cc1	-0.396 (inactive)	0.0482	-0.223	-0.459	–	–	–	–
O=C(Nc1ccn(Cc2ccccc2)n1)c1n[nH]c([N+](=O)[O-])c1Cl	1.15 (inactive)	-1.23	-0.194	0.757	–	–	–	–
Cc1ccc(S(=O)(=O)N(C)c2ccc(OCC(=O)NC3=NCCS3)cc2)cc1	0.77 (inactive)	-1.53	0.171	1.46	–	–	–	–
O=C(/C=C/c1cccs1)c1cc(Cl)ccc1OC(=O)N1CCOCC1	-4.66 (active)	0.865	0.34	-2.08	–	–	–	–
CCN(CC)c1ccc2cc(C(=O)O)c(=O)oc2c1	0.513 (inactive)	-0.14	-0.259	0.0952	–	–	–	–
CC(=O)NC1(c2ccc(F)cc2)CCN(C(=O)c2c(F)cccc2F)CC1	-0.575 (inactive)	1.07	-0.235	-0.241	–	–	–	–
Cc1cc(-c2n[nH]c(=S)n2/N=C/C(Br)=C/c2ccccc2)n[nH]1	-4.43 (active)	-1.17	0.939	-2.57	–	–	–	–
CC(C)Sc1nnc([C@H](Cc2ccccc2)NC(=O)OC(C)(C)C)o1	-1.61 (inactive)	1.71	0.279	-0.731	–	–	–	–
O=C(NCc1ccccc1)c1ccc(CNc2c(N3CCCC3)c(=O)c2=O)cc1	1.94 (inactive)	-1.79	-0.175	1.39	–	–	–	–
CCn1c(SCc2cc(=O)n3ccsc3n2)nc2ccccc21	-0.0624 (inactive)	-0.534	-0.319	0.783	–	–	–	–
C/C(=N\NC(=O)CSc1nc2ccccc2c(=O)n1-c1ccccc1C)c1cccs1	0.968 (inactive)	-0.667	-0.231	0.554	–	–	–	–
CSCCC(NC(=O)COc1ccccc1)C(=O)Nc1ccc(C)cc1 (configuration not stated)	0.137 (inactive)	0.845	0.202	0.24	–	–	–	–
COc1ccc(NC(=S)Nc2ccccc2Cl)cn1	1.03 (inactive)	-0.0291	-0.33	0.285	–	–	–	–

SMILES	z-score (at 20 µM, stronger effect = lower value)	z-score [1]	z-score [2]	z-score [3]	z-score (at 50 µM, stronger effect = lower value)	z-score [4]	z-score [5]	z-score [6]
Cc1ccccc1C(=O)Nc1ccc(N2CCCCCC2)cc1	-0.0609 (inactive)	-0.96	0.105	0.497	–	–	–	–
O=C(Nc1ccc(N2CCOCC2)cc1)c1ccc2c(c1)OCO2	1.56 (inactive)	-0.797	-0.257	0.727	–	–	–	–
Clc1cccc(-c2nc3nc4ccccc4nc3n2Cc2ccco2)c1	-4.09 (active)	0.0368	2.09	-1.78	–	–	–	–
C=CCn1cc(C(=O)NCc2ccc(Cl)cc2)c(=O)c2cc(S(=O)(=O)N(CC)CC)ccc21	0.479 (inactive)	-0.781	-0.191	1.32	–	–	–	–
COc1ccc(C(CCN(Cc2ccc(OC)c(OC)c2)C(=O)CCl)c2ccccc2)cc1 (configuration not stated)	-5.18 (active)	-0.271	0.893	-2.94	–	–	–	–
Nc1nnn(CC(=O)N/N=C/c2ccc(O)cc2)n1	-0.272 (inactive)	0.973	-0.243	0.283	–	–	–	–
Cc1ccc(NC(=O)CN(C)Cc2ccc(F)cc2)c([N+](=O)[O-])c1	-0.244 (inactive)	-0.235	-0.22	-0.284	–	–	–	–
Cc1ccc(S(=O)(=O)C2C(=O)NC3(C)CC2c2ccccc2O3)cc1 (configuration not stated)	-0.689 (inactive)	-0.187	-0.199	-0.503	–	–	–	–
COC(=O)[C@@H]1CC[C@H](C)[C@@H](c2ccc(C)cc2)N1C(=O)c1ccc(/C=N/O[C@H](C)c2cn([C@@H]3COC[C@H]3O)nn2)cc1	0.697 (inactive)	0.326	-0.241	0.639	–	–	–	–
Cc1cc(-c2n[nH]c(=S)n2/N=C/c2ccco2)n[nH]1	0.146 (inactive)	-0.499	-0.239	-0.0329	–	–	–	–
Fc1ccccc1/C=C1\CCCC2=C1Nc1ncnn1C2c1ccccc1F (configuration not stated)	-4.08 (active)	0.757	0.917	-1.5	–	–	–	–
Nn1cnnc1N/N=C/c1cc([N+](=O)[O-])c(Cl)cc1Cl	0.859 (inactive)	-0.348	0.536	0.371	–	–	–	–
COc1ccccc1NC(=O)c1ccc(C)s1	–	–	–	–	0.335 (inactive)	-0.862	-0.265	0.226
Cc1cc(C)nc(S/C=C/C(=O)c2ccccc2)n1	-5.15 (active)	1.04	1.08	-2.68	–	–	–	–
COC(=O)C(C(=O)Nc1cccc(Cl)c1C)C1CCCC1 (configuration not stated)	0.289 (inactive)	0.616	0.0155	-0.208	–	–	–	–
CC(=O)c1ccc(-c2nnc(CCC(=O)N(C)Cc3cnc4ccccn34)o2)s1	-0.0124 (inactive)	-0.441	-0.212	0.00751	–	–	–	–
O=C(NCC1CCCO1)c1cc(-c2ccccc2)nc2ccccc12 (configuration not stated)	0.068 (inactive)	0.631	-0.236	0.0806	–	–	–	–
COc1ccccc1NS(=O)(=O)N(C)C	-0.0864 (inactive)	0.4	-0.101	0.17	–	–	–	–
CC(=O)Nc1ccc(S(=O)(=O)NCC(=O)OCc2cc(=O)oc3ccc4ccccc4c23)cc1	0.304 (inactive)	-0.781	-0.141	-0.169	–	–	–	–
CCCN(c1ccc(C)cc1)c1nc(=O)c2cccnc2s1	0.0477 (inactive)	0.0213	-0.295	0.0592	–	–	–	–
CC(=O)NCC(=O)N1CCCC(C(=O)c2ccc3c4c(cccc24)CC3)C1 (configuration not stated)	0.368 (inactive)	-0.117	-0.201	0.261	–	–	–	–
Brc1ccc2c(c1)[C@H]1OCC[C@H]1[C@@H](c1cccs1)N2	1.51 (inactive)	-1.61	-0.149	1.53	–	–	–	–
